From ChEMBL document CHEMBL1123749, “O-carbamoylsalicylates: agents for modification of hemoglobins” (J Med Chem, 1987)

Key:
Type in all cases: functional
[1] = Effect of compound on modification of deoxy form of hemoglobin was expressed as percent modification at 5 mM concentration
How it was run: (§1)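 Human hemoglobin A (1.0 mM) treated with reagent in 0.1 M Tris-HCl buffer, pH 7.3, at 37 °C for 2 h. Extent of modification and oxygen affinity (p50, mm) then determined by a previously described method; p50 read with and without inositol hexaphosphate. Reagent concentration uncertain for some compounds owing to incomplete solubility.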

[2] = Effect of compound on modification of oxy form of hemoglobin was expressed as percent modification at 5 mM concentration; how it was run: as §1
[3] = Effect of compound on oxygen affinity, was expressed as P50 (mmHg) at 5 mM concentration in the absence of Inositol hexa phosphate (IHP); how it was run: as §1
[4] = Effect of compound on oxygen affinity, was expressed as P50 (mmHg) at 5 mM concentration in the presence of Inositol hexa phosphate (IHP); how it was run: as §1
[5] = Effect of compound on modification of oxy form of hemoglobin was expressed as percent modification at 10 mM concentration, concentration is uncertain due to incomplete solubility
How it was run: (§2)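 Hemoglobin A (1.0 mM) incubated with carbamate reagent in 0.1 M Tris-HCl, pH 7.3, at 37 °C for 2 h. Extent of modification and oxygen affinity (p50, mmHg) then measured by a previously described method. Oxygen binding was read with and without inositol hexaphosphate. At 10 mM, reagent concentration is uncertain for some compounds because of incomplete solubility.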

[6] = Effect of compound on oxygen affinity, was expressed as P50 (mmHg) at 10 mM concentration in the presence of 2 mM Inositol hexa phosphate (IHP); how it was run: as §2
[7] = Effect of compound on oxygen affinity, was expressed as P50 (mmHg) at 10 mM concentration in the absence of Inositol hexa phosphate (IHP); how it was run: as §2
[8] = Effect of compound on modification of oxy form of hemoglobin was expressed as percent modification at 10 mM concentration; how it was run: as §1
[9] = Effect of compound on modification of deoxy form of hemoglobin expressed as percent modification at 5 mM concentration; how it was run: as §2
[10] = Effect of compound on modification of oxy form of hemoglobin expressed as percent modification at 5 mM concentration; how it was run: as §2
[11] = Effect of compound on oxygen affinity, expressed as P50 (mmHg) at 10 mM concentration in the absence of Inositol hexa phosphate (IHP); how it was run: as §2
[12] = Effect of compound on oxygen affinity, expressed as P50 (mmHg) at 10 mM concentration in the presence of 2 mM Inositol hexa phosphate (IHP); how it was run: as §2
[13] = Effect of compound on oxygen affinity, expressed as P50 (mmHg) at 5 mM concentration in the absence of Inositol hexa phosphate (IHP); how it was run: as §2
[14] = Effect of compound on oxygen affinity, expressed as P50 (mmHg) at 5 mM concentration in the presence of Inositol hexa phosphate (IHP); how it was run: as §2
[15] = Effect of compound on modification of oxy form of hemoglobin expressed as percent modification at 10 mM concentration; how it was run: as §2

For `NC(=O)Oc1ccccc1C(=O)OCc1ccccc1`, the Modification of hemoglobin [1] was 46%, the Modification of hemoglobin [2] was 45% and the P50 [3] was 6 mmHg. For the same compound, the P50 [4] was 37.5 mmHg.

For `CN(C)C(=O)Oc1ccccc1C(=O)O`, the Modification of hemoglobin [5] was 0%, the P50 [6] was 42 mmHg and the P50 [7] was 6 mmHg.

For `NC(=O)Oc1ccccc1C(=O)O`, the Modification of hemoglobin [1] was 58%, the Modification of hemoglobin [8] was 94% and the Modification of hemoglobin [2] was 62%. The P50 [6] was 22 mmHg, the P50 [3] was 6 mmHg and the P50 [4] was 33 mmHg. It also gave a P50 [7] of 6 mmHg.

Work on `COC(=O)c1ccccc1OC(N)=O` yielded a Modification of hemoglobin [1] of 52%, a Modification of hemoglobin [8] of 83% and a Modification of hemoglobin [2] of 54%. For the same compound, the P50 [6] was 25 mmHg, the P50 [3] was 6 mmHg and the P50 [4] was 35 mmHg. For the same compound, the P50 [7] was 6 mmHg.

With `NC(=O)Oc1ccccc1` the Modification of hemoglobin [9] was 40%, the Modification of hemoglobin [10] was 44% and the P50 [11] was 5 mmHg. For the same compound, the P50 [12] was 30 mmHg, the P50 [13] was 6 mmHg and the P50 [14] was 39 mmHg. For the same compound, the Modification of hemoglobin [15] was 67%.

In the case of `CN(C)C(=O)Oc1c(Br)cc(Br)cc1C(=O)OCc1ccccc1`, the Modification of hemoglobin [1] was 0%, the Modification of hemoglobin [8] was 0% and the Modification of hemoglobin [2] was 0%. For the same compound, the P50 [6] was 41 mmHg, the P50 [3] was 6 mmHg and the P50 [4] was 41 mmHg. It also gave a P50 [7] of 7 mmHg.

With `CN(C)C(=O)Oc1ccccc1C(=O)OCc1ccccc1` the Modification of hemoglobin [1] was 0%, the Modification of hemoglobin [8] was 0% and the Modification of hemoglobin [2] was 0%. The P50 [6] was 44 mmHg, the P50 [3] was 6 mmHg and the P50 [4] was 42 mmHg. For the same compound, the P50 [7] was 6 mmHg.

With `COC(=O)c1ccc(OC(N)=O)cc1` the Modification of hemoglobin [1] was 58%, the Modification of hemoglobin [8] was 89% and the Modification of hemoglobin [2] was 61%. It also gave a P50 [6] of 23 mmHg, a P50 [3] of 6 mmHg and a P50 [4] of 33 mmHg. The P50 [7] was 6.5 mmHg.
